Laboratory results published in ChEMBL document CHEMBL2021767, “Library-based discovery and characterization of daphnane diterpenes as potent and selective HIV inhibitors in Daphne gnidium” (J Nat Prod, 2012).
Active and inactive are the calls of the source. The rule behind the calls is not given here.

Assays:
[1] = tested on: Human immunodeficiency virus 1; experiment: Resistance factor, ratio of EC50 for multidrug-resistant HIV1 695-RT infected in HEK293T cells to wildtype HIV1 infected in HEK293T cells; type: functional, HEK-293T
How it was run: (§1)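 Resistance factor = EC50 against mutant virus (106-PR or 695-RT) divided by EC50 against wild-type; EC50s from 4-day HEK293T-transfection/HeLa-SxR5 co-culture with β-galactosidase read-out (405 nm), normalized to plate controls, curve-fitted.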

[2] = tested on: Human immunodeficiency virus 1; experiment: Antiviral activity against multidrug-resistant HIV1 695-RT infected in HEK293T cells assessed as inhibition of viral replication after 4 days by beta-galactosidase reporter gene assay; type: functional, organism-based; conditions: Human immunodeficiency virus 1, 695-RT, HEK-293T, 96 h
How it was run: (§2)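 HEK293T transfected with proviral DNA (wild-type NL4-3 CXCR4-tropic or NL-AD87 CCR5-tropic, or multiresistant 106-PR protease-inhibitor or 695-RT RT-inhibitor mutants), then co-cultured 4 days with HeLa-SxR5 reporter cells (CD4, CCR5, endogenous CXCR4, LTR-LacZ) plus test substance; DMEM/10% FBS, 37 °C, 7% CO2. β-galactosidase colorimetric read at 405 nm, normalized to plate controls; EC50 from fitted dose-response curves.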

[3] = tested on: Human immunodeficiency virus 1; experiment: Antiviral activity against wild type Human immunodeficiency virus 1 NL4-3 pseudotyped with HIV envelope infected in human HeLa-SxR5 cells assessed as inhibition of viral replication at 65 nM after 3 days by beta-galactosidase assay; type: functional, organism-based
How it was run: (§3)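 HEK293T cells cotransfected with an envelope-defective NL4-3-derived provirus plus a plasmid expressing full-length NL4-3 HIV envelope. Supernatants were harvested 2 days post-transfection, spun at low speed to clear debris, and used to transduce HeLa-SxR5 reporter cells (CD4/CCR5, endogenous CXCR4, HIV-LTR-LacZ) with or without compound. β-galactosidase was read colorimetrically at 405 nm 3 days later and normalised to positive and negative control wells as percent inhibition.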

[4] = tested on: Human immunodeficiency virus 1; experiment: Antiviral activity against wild type Human immunodeficiency virus 1 NL4-3 pseudotyped with VSV envelope infected in human HeLa-SxR5 cells assessed as inhibition of viral replication at 65 nM after 3 days by beta-galactosidase assay; type: functional, organism-based
How it was run: (§4)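 Pseudoparticles made by cotransfecting HEK293T with env-defective NL4-3 provirus plus plasmid for full-length NL4-3 Env or VSV envelope; supernatants harvested 2 days post-transfection, cleared by low-speed spin, used to transduce HeLa-SxR5 with or without compound at increasing concentrations; β-galactosidase activity measured 3 days later; means ± standard deviation.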

[5] = tested on: Human immunodeficiency virus 1; experiment: Resistance factor, ratio of EC50 for multidrug-resistant HIV1 106-PR infected in HEK293T cells to wildtype HIV1 infected in HEK293T cells; type: functional, HEK-293T; how it was run: as §1
[6] = tested on: Human immunodeficiency virus 1; experiment: Antiviral activity against multidrug-resistant HIV1 106-PR infected in HEK293T cells assessed as inhibition of viral replication after 4 days by beta-galactosidase reporter gene assay; type: functional, organism-based; conditions: Human immunodeficiency virus 1, 106-PR, HEK-293T, 96 h; how it was run: as §2
HEK-293T = experiment: Cytotoxicity against human HEK293T cells after 4 days by Alamar blue assay; type: cell-based; conditions: 96 h
How it was run: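 Same culture set-up as the anti-HIV assay (HEK293T with HeLa-SxR5, DMEM/10% FBS, 37 °C, 7% CO2) but with no proviral DNA transfected; viability read with AlamarBlue after 4 days.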

[7] = tested on: Human immunodeficiency virus 1; experiment: Antiviral activity against CCR5-tropic HIV1 NL-AD87 infected in HEK293T cells assessed as inhibition of viral replication after 4 days by beta-galactosidase reporter gene assay; type: functional, organism-based; conditions: Human immunodeficiency virus 1, NL-AD87, HEK-293T, 96 h; how it was run: as §2
[8] = tested on: Human immunodeficiency virus 1; experiment: Antiviral activity against CXCR4-tropic HIV1 NL4-3 infected in HEK293T cells assessed as inhibition of viral replication after 4 days by beta-galactosidase reporter gene assay; type: functional, organism-based; conditions: Human immunodeficiency virus 1, NL4-3, HEK-293T, 96 h; how it was run: as §2
[9] = tested on: Human immunodeficiency virus 1; experiment: Antiviral activity against wild type Human immunodeficiency virus 1 NL4-3 pseudotyped with VSV envelope infected in human HeLa-SxR5 cells assessed as inhibition of viral replication at 300 nM after 3 days by beta-galactosidase assay; type: functional, organism-based; how it was run: as §4
[10] = tested on: Human immunodeficiency virus 1; experiment: Antiviral activity against wild type Human immunodeficiency virus 1 NL4-3 pseudotyped with HIV envelope infected in human HeLa-SxR5 cells assessed as inhibition of viral replication at 300 nM after 3 days by beta-galactosidase assay; type: functional, organism-based; how it was run: as §3
PBMC [11] = experiment: Down-regulation of CCR5 expression in PHA- and IL-2-stimulated human PBMC membranes at 20 nM after 48 hrs by flow cytometric analysis; type: functional, cell-based
How it was run: (§5)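 Healthy-donor PBMCs at 1 × 10^6 cells/mL in RPMI/10% FBS, activated 48 h with PHA 2.5 μg/mL and IL-2 300 IU/mL, then treated 48 h with 20 nM compound or vehicle (0.25% DMSO, 100 IU/mL IL-2). Sampled at 0, 2, 5, 24, 48 h; stained 40 min at 4 °C with FITC anti-CXCR4 or anti-CCR5, or PE anti-CD69, plus isotype controls; flow cytometry, % cells expressing each receptor.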

PBMC [12] = experiment: Upregulation of CD69 expression in PHA- and IL-2-stimulated human PBMC membranes at 20 nM after 48 hrs by flow cytometric analysis; type: functional, cell-based; how it was run: as §5
PBMC [13] = experiment: Down-regulation of CXCR4 expression in PHA- and IL-2-stimulated human PBMC membranes at 20 nM after 48 hrs by flow cytometric analysis; type: functional, cell-based; how it was run: as §5
[14] = tested on: Human immunodeficiency virus 1; experiment: Antiviral activity against wild type Human immunodeficiency virus 1 NL4-3 pseudotyped with HIV envelope infected in human HeLa-SxR5 cells assessed as inhibition of viral replication after 3 days by beta-galactosidase assay; type: functional, organism-based; how it was run: as §4
[15] = tested on: Human immunodeficiency virus 1; experiment: Antiviral activity against wild type Human immunodeficiency virus 1 NL4-3 pseudotyped with VSV envelope infected in human HeLa-SxR5 cells assessed as inhibition of viral replication after 3 days by beta-galactosidase assay; type: functional, organism-based; how it was run: as §4

Nc1ccn([C@@H]2CS[C@H](CO)O2)c(=O)n1 [LAMIVUDINE]
Ratio EC50 [1]: >300
EC50 [2]: > 20 µM

O=C1Nc2ccc(Cl)cc2[C@@](C#CC2CC2)(C(F)(F)F)O1 [EFAVIRENZ]
Ratio EC50 [1]: 222
inhibition [3]: Active
EC50 [2]: 0.889 µM
inhibition [4]: Active

CC(C)(C)NC(=O)[C@@H]1C[C@@H]2CCCC[C@@H]2CN1C[C@@H](O)[C@H](Cc1ccccc1)NC(=O)[C@H](CC(N)=O)NC(=O)c1ccc2ccccc2n1 [SAQUINAVIR]
Ratio EC50 [5]: 1
EC50 [6]: 0.012 µM

C=C(C)C12OC3(c4ccccc4)OC1[C@@H]1[C@@H]4O[C@]4(CO)[C@@H](O)[C@]4(O)C(=O)C(C)=C[C@H]4C1(O3)[C@H](C)[C@H]2OC(=O)/C=C/C=C/C=C/CCC (stereo not given in full) [GNIDITRIN]
Activity (HEK-293T): Non-toxic
EC50 [7]: 0.133 µM
EC50 [8]: 0.074 µM

enfuvirtide
inhibition [9]: inactive
inhibition [10]: Active

C=C(C)[C@@]12O[C@@]3(c4ccccc4)O[C@@H]1[C@@H]1[C@@H]4O[C@]4(CO)[C@@H](O)[C@]4(O)C(=O)C(C)=C[C@H]4[C@@]1(O3)[C@H](C)[C@H]2OC(=O)/C=C/c1ccccc1 [GNIDICIN]
Activity (HEK-293T): Non-toxic
EC50 [7]: 0.0176 µM
EC50 [8]: 0.0086 µM

Cc1cn([C@H]2C[C@H](N=[N+]=[N-])[C@@H](CO)O2)c(=O)[nH]c1=O [ZIDOVUDINE]
Ratio EC50 [1]: 11
EC50 [2]: 0.2 µM
EC50 [6]: 0.006 µM

C=C(C)[C@]12C[C@@H](C)[C@@]34O[C@](/C=C/C=C/CCCCC)(O[C@@H]1[C@@H]3[C@@H]1O[C@]1(CO)[C@@H](O)[C@]1(O)C(=O)C(C)=C[C@H]14)O2 [EXCOECARIA TOXIN]
Activity (HEK-293T): Non-toxic
EC50 [7]: 1.57 µM
EC50 [8]: 1.08 µM

Cc1cccc(C)c1OCC(=O)N[C@@H](Cc1ccccc1)[C@@H](O)C[C@H](Cc1ccccc1)NC(=O)[C@H](C(C)C)N1CCCNC1=O [LOPINAVIR]
Ratio EC50 [5]: 10
EC50 [6]: 0.16 µM

C=C(C)[C@]12C[C@@H](C)[C@@]34O[C@](c5ccccc5)(O[C@@H]1[C@@H]3[C@@H]1O[C@]1(CO)[C@@H](O)[C@]1(O)C(=O)C(C)=C[C@H]14)O2 [DAPHNETOXIN]
Activity (HEK-293T): Non-toxic
Activity (PBMC [11]): Active
Ratio EC50 [1]: 1
Activity (PBMC [12]): Active
EC50 [2]: 0.021 µM
Activity (PBMC [13]): Active
Ratio EC50 [5]: 1
inhibition [14]: Dose-dependent effect
EC50 [7]: 0.0267 µM
EC50 [8]: 0.0162 µM
inhibition [15]: Dose-dependent effect
EC50 [6]: 0.022 µM

CC(C)CN(C[C@@H](O)[C@H](Cc1ccccc1)NC(=O)O[C@H]1CO[C@H]2OCC[C@H]21)S(=O)(=O)c1ccc(N)cc1 [DARUNAVIR]
Ratio EC50 [5]: >300
EC50 [6]: 13.7 µM

COC(=O)N[C@H](C(=O)N[C@@H](Cc1ccccc1)[C@@H](O)CN(Cc1ccc(-c2ccccn2)cc1)NC(=O)[C@@H](NC(=O)OC)C(C)(C)C)C(C)(C)C [ATAZANAVIR]
Ratio EC50 [5]: 7
EC50 [6]: 0.324 µM
